In ChEMBL document CHEMBL3244396, “Synthesis and antileukemic activity of 5-substituted 2,3-dihydro-6,7-bis(hydroxymethyl)-1H-pyrrolizine diesters” (J Med Chem, 1977) one finds EC50, Activity and T/C data, which are given here for one compound.

Converted amounts (≈) assume the structure as drawn.

The nature of data set [1]: Cytotoxicity against human 9KB cells treated as ethanol solution. Conditions: read-out: ED50 (the source's name). The format is functional. The gist of the method:
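Compound applied as an ethanol solution; activity read out as ED50 under the general screening protocol.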

Data set [2] deals with L1210. As to the kind of experiment: Antileukemic activity against mouse L1210 cells allografted in female CDF1 mouse assessed as change in body weight at 50 mg/kg, ip administered daily for 9 days as Klucel suspension starting 24 hrs after tumor inoculation. The data set is classed as functional. Particulars: route intraperitoneal. The method, boiled down: (§1)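 Ascitic fluid carrying L1210 cells was inoculated ip. Compound was given ip as a Klucel (hydroxypropylcellulose) suspension in nine daily doses, starting 24 h after inoculation. Body-weight difference (treated minus control) was recorded on day 5. Survival was scored as %T/C of mean survival time.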

The test system of data set [3] is L1210. The data set can be described thus: Antileukemic activity against mouse L1210 cells allografted in female CDF1 mouse assessed as change in body weight at 100 mg/kg, ip administered daily for 9 days as Klucel suspension starting 24 hrs after tumor inoculation. The format is functional. Conditions: route intraperitoneal. The gist of the method:
as §1

The subject of data set [4] is L1210. The data set can be described thus: Antileukemic activity against mouse L1210 cells allografted in female CDF1 mouse assessed as change in body weight at 200 mg/kg, ip administered daily for 9 days as Klucel suspension starting 24 hrs after tumor inoculation. Conditions: route intraperitoneal. The data set is classed as functional. The gist of the method:
as §1

For data set [5], the system named is L1210. As to the kind of experiment: Antileukemic activity against mouse L1210 cells allografted in female CDF1 mouse assessed as change in body weight at 400 mg/kg, ip administered daily for 9 days as Klucel suspension starting 24 hrs after tumor inoculation. Particulars: route intraperitoneal. The data set is classed as functional. The gist of the method:
as §1

Data set [6] relates to L1210. The data set can be described thus: Antileukemic activity against mouse L1210 cells allografted in male CDF1 mouse assessed as change in body weight at 50 mg/kg, ip administered daily for 9 days as Klucel suspension starting 24 hrs after tumor inoculation. Particulars: route intraperitoneal. The format is functional. The method, boiled down: as §1
Data set [7] deals with L1210. As to the kind of experiment: Antileukemic activity against mouse L1210 cells allografted in male CDF1 mouse assessed as change in body weight at 100 mg/kg, ip administered daily for 9 days as Klucel suspension starting 24 hrs after tumor inoculation. The format is functional. Particulars: route intraperitoneal. The method, boiled down:
as §1

Data set [8] deals with L1210. The data set can be described thus: Antileukemic activity against mouse L1210 cells allografted in male CDF1 mouse assessed as change in body weight at 200 mg/kg, ip administered daily for 9 days as Klucel suspension starting 24 hrs after tumor inoculation. The format is functional. Particulars: route intraperitoneal. The gist of the method: as §1
Data set [9] has as its system L1210. The data set can be described thus: Antileukemic activity against mouse L1210 cells allografted in male CDF1 mouse assessed as host mean survival time at 200 mg/kg, ip administered daily for 9 days as Klucel suspension starting 24 hrs after tumor inoculation relative to control. The data set is classed as functional. Particulars: route intraperitoneal. The gist of the method: (§2)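 L1210 leukemia given as an ascitic fluid cell inoculum, ip, to mice of the strain and sex in each line. Test material was given ip for nine daily doses starting 24 h after inoculation, in a Klucel (hydroxypropylcellulose) suspension. Read-out is mean survival time as %T/C versus controls, with >125 taken as significant.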

Data set [10] deals with L1210. As to the kind of experiment: Antileukemic activity against mouse L1210 cells allografted in male CDF1 mouse assessed as host mean survival time at 100 mg/kg, ip administered daily for 9 days as Klucel suspension starting 24 hrs after tumor inoculation relative to control. Conditions: route intraperitoneal. The data set is classed as functional. The method, boiled down:
as §2

Data set [11] deals with L1210. As to the kind of experiment: Antileukemic activity against mouse L1210 cells allografted in male CDF1 mouse assessed as host mean survival time at 50 mg/kg, ip administered daily for 9 days as Klucel suspension starting 24 hrs after tumor inoculation relative to control. The data set is classed as functional. Conditions: route intraperitoneal. The gist of the method: as §2

Data set [12] has as its system L1210. The data set can be described thus: Antileukemic activity against mouse L1210 cells allografted in female CDF1 mouse assessed as host mean survival time at 200 mg/kg, ip administered daily for 9 days as Klucel suspension starting 24 hrs after tumor inoculation relative to control. The data set is classed as functional. Particulars: route intraperitoneal. The method, boiled down:
as §2

Data set [13] has as its system L1210. As to the kind of experiment: Antileukemic activity against mouse L1210 cells allografted in female CDF1 mouse assessed as host mean survival time at 100 mg/kg, ip administered daily for 9 days as Klucel suspension starting 24 hrs after tumor inoculation relative to control. The format is functional. Particulars: route intraperitoneal. The method, boiled down:
as §2

For data set [14], the system named is L1210. As to the kind of experiment: Antileukemic activity against mouse L1210 cells allografted in female CDF1 mouse assessed as host mean survival time at 50 mg/kg, ip administered daily for 9 days as Klucel suspension starting 24 hrs after tumor inoculation relative to control. The data set is classed as functional. Conditions: route intraperitoneal. The gist of the method: as §2

The test system of data set [15] is Mus musculus. As to the kind of experiment: Toxicity in male CDF1 mouse allografted with mouse L1210 cells assessed as animal survival at 200 mg/kg, ip administered daily for 9 days as Klucel suspension starting 24 hrs after tumor inoculation measured on fifth day. Conditions: in vivo. More on the design: dose 200 mg/kg, route intraperitoneal. The data set is classed as organism-based. The gist of the method:
(§3)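 L1210 leukemia passaged as ascitic fluid and inoculated ip. Test agent given ip as a Klucel (hydroxypropylcellulose) suspension, nine daily doses starting 24 h after tumor inoculation. Acute toxicity read as toxicity-day survivors per group (out of 6), recorded on day 5. Animal weight difference T − C was also recorded. Follows NCI screening protocols.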

For data set [16], the system named is Mus musculus. As to the kind of experiment: Toxicity in male CDF1 mouse allografted with mouse L1210 cells assessed as animal survival at 100 mg/kg, ip administered daily for 9 days as Klucel suspension starting 24 hrs after tumor inoculation measured on fifth day. The data set is classed as organism-based. Set-up: dose 100 mg/kg, route intraperitoneal. Particulars: in vivo. The gist of the method: as §3

Data set [17] deals with Mus musculus. The data set can be described thus: Toxicity in male CDF1 mouse allografted with mouse L1210 cells assessed as animal survival at 50 mg/kg, ip administered daily for 9 days as Klucel suspension starting 24 hrs after tumor inoculation measured on fifth day. Particulars: in vivo. The data set is classed as organism-based. More on the design: dose 50 mg/kg, route intraperitoneal. The method, boiled down: as §3

The test system of data set [18] is Mus musculus. The data set can be described thus: Toxicity in female CDF1 mouse allografted with mouse L1210 cells assessed as animal survival at 400 mg/kg, ip administered daily for 9 days as Klucel suspension starting 24 hrs after tumor inoculation measured on fifth day. Particulars: in vivo. The data set is classed as organism-based. Set-up: dose 400 mg/kg, route intraperitoneal. The method, boiled down: as §3

Data set [19] has as its system Mus musculus. The data set can be described thus: Toxicity in female CDF1 mouse allografted with mouse L1210 cells assessed as animal survival at 50 mg/kg, ip administered daily for 9 days as Klucel suspension starting 24 hrs after tumor inoculation measured on fifth day. More on the design: dose 50 mg/kg, route intraperitoneal. The format is organism-based. Conditions: in vivo. The gist of the method: as §3

Take `COc1ccc(-c2c(COC(C)=O)c(COC(C)=O)c3n2CCC3)cc1`: the EC50 in data set [1] amounted to 2.5 µg/mL (≈ 6.99 µM). In addition, the Activity in data set [2] is -1 g; in [3] it was -2.5 g; in [4] it was -2.5 g; in data set [5], -0.1 g; in data set [6] it was -2.9 g; in data set [7], -7.2 g. Besides, the Activity in [8] is on record as -5.2 g; in [15], “Non-toxic”; in [16] it was “Non-toxic”; in data set [17], “Non-toxic”; in [18], “Toxic”; in [19], “Non-toxic”. For the same compound, the T/C in [9] came out at 130%; in [10] it was 78%; in data set [11] it was 113%; in data set [12] it was 65%; in [13], 65%; in [14] it was 77%.
